From ChEMBL document CHEMBL3272249, “Esters of N-tert-butylarterenol. Long-acting new bronchodilators with reduced cardiac effects” (J Med Chem, 1976)

Tests used:
Canis familiaris [1] = assay: Bronchodilator activity in dog assessed as degree of inhibition of carbachol or histamine-induced bronchoconstriction at 2000 to 2700 mg/kg, it relative to control; assay type: functional, Canis lupus familiaris; details: dose mg/kg 2000-2700; route endotracheal
How it was run: (§1)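 Anesthetized dogs, trachea cannulated with a nonbreathing valve. Bronchoconstriction induced by iv carbachol (2–4 μg/kg) or histamine diphosphate (20–50 μg/kg) in separate animals, and airway pressure recorded by transducer. Drug stocks were made fresh in distilled water, diluted in saline and kept on ice. Read-out was percent inhibition of control constriction, averaged over at least three dogs per dose at the higher dose. Carbachol and histamine data were combined.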

Canis familiaris [2] = assay: Bronchodilator activity in dog assessed as time of inhibition of carbachol or histamine-induced bronchoconstriction at 2000 to 2700 mg/kg, it relative to control; assay type: functional, Canis lupus familiaris; details: dose mg/kg 2000-2700; route endotracheal
How it was run: (§2)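 Dog airway model: anesthetized, cannulated via a nonbreathing valve, with airway pressure changes recorded after iv carbachol (2–4 μg/kg) or histamine diphosphate (20–50 μg/kg) challenge, each agonist in different animals. Compounds were given iv, intraduodenally or intratracheally from fresh aqueous stocks diluted in saline. Duration (h) of inhibition of induced bronchoconstriction was followed, and the two agonist datasets were pooled.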

Canis familiaris [3] = assay: Cardiotoxicity in spontaneously respiring dog assessed as degree of increase in heart rate at 2000 to 2700 mg/kg, it relative to control; assay type: toxicity, organism-based, Canis lupus familiaris; design: dose 2000-2700 mg/kg, route endotracheal; details: in vivo, inhaled_or_intranasal
How it was run: (§3)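 Anesthetized, spontaneously respiring dogs. Heart rate was taken from a lead II EKG, and blood pressure from the right femoral artery by transducer. The increase in heart rate (beats/min) was scored on a graded scale with more than 4 dogs per dose, and its duration was recorded. Drugs were dissolved fresh in distilled water, diluted in physiological saline and kept on ice.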

Canis familiaris [4] = assay: Bronchodilator activity in dog assessed as degree of inhibition of carbachol or histamine-induced bronchoconstriction at 30 to 60 mg/kg, iv relative to control; assay type: functional, Canis lupus familiaris; details: dose mg/kg 30-60; how it was run: as §1
Canis familiaris [5] = assay: Cardiotoxicity in spontaneously respiring dog assessed as degree of increase in heart rate at 30 to 60 mg/kg, iv relative to control; assay type: toxicity, organism-based, Canis lupus familiaris; design: dose 30-60 mg/kg, route intravenous; details: in vivo; how it was run: as §3
Canis familiaris [6] = assay: Bronchodilator activity in dog assessed as time of inhibition of carbachol or histamine-induced bronchoconstriction at 30 to 60 mg/kg, iv relative to control; assay type: functional, Canis lupus familiaris; details: dose mg/kg 30-60; how it was run: as §2
Canis familiaris [7] = assay: Cardiotoxicity in spontaneously respiring dog assessed as time of increase in heart rate at 2000 to 2700 mg/kg, it relative to control; assay type: toxicity, organism-based, Canis lupus familiaris; design: dose 2000-2700 mg/kg, route endotracheal; details: in vivo, inhaled_or_intranasal; how it was run: as §3
Canis familiaris [8] = assay: Bronchodilator activity in dog assessed as time of inhibition of carbachol or histamine-induced bronchoconstriction at 400 to 800 mg/kg, it relative to control; assay type: functional, Canis lupus familiaris; details: dose mg/kg 400-800; route endotracheal; how it was run: as §2
Canis familiaris [9] = assay: Bronchodilator activity in dog assessed as time of inhibition of carbachol or histamine-induced bronchoconstriction at 50 to 100 mg/kg, id relative to control; assay type: functional, Canis lupus familiaris; details: dose mg/kg 50-100; route intraduodenal
How it was run: (§4)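 Anesthetized dogs with an airway cannula and a nonbreathing valve. Bronchoconstriction was induced by iv carbachol (2–4 μg/kg) or histamine diphosphate (20–50 μg/kg) and read as change in airway pressure by transducer. Each compound was tested against both agonists in different dogs, and the results were combined and averaged. Effect is % inhibition of control constriction, with at least three dogs per dose. Drugs were dissolved fresh in distilled water, diluted in saline and kept on ice.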

Canis familiaris [10] = assay: Bronchodilator activity in dog assessed as degree of inhibition of carbachol or histamine-induced bronchoconstriction at 50 to 100 mg/kg, id relative to control; assay type: functional, Canis lupus familiaris; details: dose mg/kg 50-100; route intraduodenal; how it was run: as §1
Canis familiaris [11] = assay: Cardiotoxicity in spontaneously respiring dog assessed as degree of increase in heart rate at 20 to 100 mg/kg, iv relative to control; assay type: toxicity, organism-based, Canis lupus familiaris; design: dose 20-100 mg/kg, route intravenous; details: in vivo; how it was run: as §3
Canis familiaris [12] = assay: Bronchodilator activity in dog assessed as degree of inhibition of carbachol or histamine-induced bronchoconstriction at 20 to 100 mg/kg, iv relative to control; assay type: functional, Canis lupus familiaris; details: dose mg/kg 20-100; how it was run: as §1
Canis familiaris [13] = assay: Bronchodilator activity in dog assessed as time of inhibition of carbachol or histamine-induced bronchoconstriction at 20 to 100 mg/kg, iv relative to control; assay type: functional, Canis lupus familiaris; details: dose mg/kg 20-100; how it was run: as §2
Canis familiaris [14] = assay: Bronchodilator activity in dog assessed as degree of inhibition of carbachol or histamine-induced bronchoconstriction at 400 to 800 mg/kg, it relative to control; assay type: functional, Canis lupus familiaris; details: dose mg/kg 400-800; route endotracheal; how it was run: as §1
Canis familiaris [15] = assay: Cardiotoxicity in spontaneously respiring dog assessed as time of increase in heart rate at 20 to 100 mg/kg, iv relative to control; assay type: toxicity, organism-based, Canis lupus familiaris; design: dose 20-100 mg/kg, route intravenous; details: in vivo; how it was run: as §3
Canis familiaris [16] = assay: Bronchodilator activity in dog assessed as degree of inhibition of carbachol or histamine-induced bronchoconstriction at 590 to 1180 mg/kg, it relative to control; details: dose mg/kg 590-1180; route endotracheal
Canis familiaris [17] = assay: Bronchodilator activity in dog assessed as time of inhibition of carbachol or histamine-induced bronchoconstriction at 590 to 1180 mg/kg, it relative to control; details: dose mg/kg 590-1180; route endotracheal
Canis familiaris [18] = assay: Bronchodilator activity in dog assessed as degree of inhibition of carbachol or histamine-induced bronchoconstriction at 50 mg/kg, id relative to control; assay type: functional; details: Canis lupus familiaris, route intraduodenal; how it was run: as §1
Canis familiaris [19] = assay: Bronchodilator activity in dog assessed as degree of inhibition of carbachol or histamine-induced bronchoconstriction at 5 mg/kg, iv relative to control; assay type: functional; details: Canis lupus familiaris; how it was run: as §1
Canis familiaris [20] = assay: Bronchodilator activity in dog assessed as time of inhibition of carbachol or histamine-induced bronchoconstriction at 5 mg/kg, iv relative to control; assay type: functional, Canis lupus familiaris; how it was run: as §4
Canis familiaris [21] = assay: Bronchodilator activity in dog assessed as time of inhibition of carbachol or histamine-induced bronchoconstriction at 50 mg/kg, id relative to control; assay type: functional, Canis lupus familiaris; details: route intraduodenal; how it was run: as §4
Canis familiaris [22] = assay: Bronchodilator activity in dog assessed as degree of inhibition of carbachol or histamine-induced bronchoconstriction at 430 to 860 mg/kg, it relative to control; assay type: functional, Canis lupus familiaris; details: dose mg/kg 430-860; route endotracheal; how it was run: as §1
Canis familiaris [23] = assay: Bronchodilator activity in dog assessed as time of inhibition of carbachol or histamine-induced bronchoconstriction at 200 mg/kg, iv relative to control; assay type: functional, Canis lupus familiaris; how it was run: as §2
Canis familiaris [24] = assay: Bronchodilator activity in dog assessed as degree of inhibition of carbachol or histamine-induced bronchoconstriction at 200 mg/kg, iv relative to control; assay type: functional; details: Canis lupus familiaris; how it was run: as §1
Canis familiaris [25] = assay: Cardiotoxicity in spontaneously respiring dog assessed as time of increase in heart rate at 200 mg/kg, iv relative to control; assay type: toxicity, organism-based, Canis lupus familiaris; design: dose 200 mg/kg, route intravenous; details: in vivo; how it was run: as §3
Canis familiaris [26] = assay: Bronchodilator activity in dog assessed as time of inhibition of carbachol or histamine-induced bronchoconstriction at 100 to 200 mg/kg, id relative to control; assay type: functional, Canis lupus familiaris; details: dose mg/kg 100-200; route intraduodenal; how it was run: as §2
Canis familiaris [27] = assay: Bronchodilator activity in dog assessed as time of inhibition of carbachol or histamine-induced bronchoconstriction at 430 to 860 mg/kg, it relative to control; assay type: functional, Canis lupus familiaris; details: dose mg/kg 430-860; route endotracheal; how it was run: as §4
Canis familiaris [28] = assay: Bronchodilator activity in dog assessed as degree of inhibition of carbachol or histamine-induced bronchoconstriction at 100 to 200 mg/kg, id relative to control; assay type: functional, Canis lupus familiaris; details: dose mg/kg 100-200; route intraduodenal; how it was run: as §1
Canis familiaris [29] = assay: Cardiotoxicity in spontaneously respiring dog assessed as degree of increase in heart rate at 200 mg/kg, iv relative to control; assay type: toxicity, organism-based, Canis lupus familiaris; design: dose 200 mg/kg, route intravenous; details: in vivo; how it was run: as §3

Which results are given for `CC(C)(C)NC[C@H](O)c1ccc(OC(=O)c2ccccc2)c(OC(=O)c2ccccc2)c1.Cl`?
inhibition (INH) (Canis familiaris [1]): >70%; Time (Canis familiaris [2]): 4 h; Activity (Canis familiaris [3]): 20%; inhibition (INH) (Canis familiaris [4]): 45%; Activity (Canis familiaris [5]): 40%; Time (Canis familiaris [6]): <4 h; Time (Canis familiaris [7]): 1 h

What does the source list for `CC(C)(C)NC[C@H](O)c1ccc(OC(=O)C(C)(C)C)c(OC(=O)C(C)(C)C)c1.Cl`?
Time (Canis familiaris [8]): <2 h; Time (Canis familiaris [9]): 3 h; inhibition (INH) (Canis familiaris [10]): >70%; Activity (Canis familiaris [11]): 20 beats/min; inhibition (INH) (Canis familiaris [12]): >70%; Time (Canis familiaris [13]): 3 h; inhibition (INH) (Canis familiaris [14]): 45%; Time (Canis familiaris [15]): < 2 h

How did the “inhibition (INH)” value (Canis familiaris [16]) turn out when `CS(=O)(=O)O.Cc1cc(C)cc(C(=O)Oc2ccc([C@@H](O)CNC(C)(C)C)cc2OC(=O)c2cc(C)cc(C)c2)c1` was run?
The value was 20%.

And the Time (Canis familiaris [17])?
The Time was less than 3 h.

How did the inhibition in vivo at 50 mg/kg (Canis familiaris [18]) turn out when `CC(C)(C)NC[C@H](O)c1ccc(OC(=O)C2(C)CC2)c(OC(=O)C2(C)CC2)c1.Cl` was run?
The inhibition in vivo at 50 mg/kg was 45%.

What about the inhibition in vivo at 5 mg/kg (Canis familiaris [19]) of the same compound?
Its inhibition in vivo at 5 mg/kg is 45%.

What about the Time (Canis familiaris [20]) of the same compound?
The Time was less than 1 h.

And the Time (Canis familiaris [21])?
The Time was 2 h.

How did the “inhibition (INH)” value (Canis familiaris [22]) turn out when `CC(C)(C)CC(=O)Oc1ccc([C@@H](O)CNC(C)(C)C)cc1OC(=O)CC(C)(C)C.Cl` was run?
The value was 20%.

And the Time (Canis familiaris [23])?
The Time was greater than 4 h.

And the inhibition in vivo at 200 mg/kg (Canis familiaris [24])?
Its inhibition in vivo at 200 mg/kg is greater than 70%.

What about the Time (Canis familiaris [25]) of the same compound?
The Time was less than 1 h.

What about the Time (Canis familiaris [26]) of the same compound?
The Time was less than 5 h.

And the Time (Canis familiaris [27])?
The Time was less than 3 h.

And the “inhibition (INH)” value (Canis familiaris [28])?
Its value is 45%.

What about the Activity (Canis familiaris [29]) of the same compound?
Its Activity is 20%.
